This is a sample that favours compounds with a hit; in the whole collection about 1.8% have one here.
HNF4A DNA FP – change in binding of human HNF4 alpha to DNA; 0.3% of 360,000 active; AID 1224865; HNF4a-FITC DNA binding, fluorescence polarization, 1 h; activity change, % at 10 µM; in the data active = activity change above about 30%, passing the limit was not always enough
Target sequence (P41235 whole entry, looked up): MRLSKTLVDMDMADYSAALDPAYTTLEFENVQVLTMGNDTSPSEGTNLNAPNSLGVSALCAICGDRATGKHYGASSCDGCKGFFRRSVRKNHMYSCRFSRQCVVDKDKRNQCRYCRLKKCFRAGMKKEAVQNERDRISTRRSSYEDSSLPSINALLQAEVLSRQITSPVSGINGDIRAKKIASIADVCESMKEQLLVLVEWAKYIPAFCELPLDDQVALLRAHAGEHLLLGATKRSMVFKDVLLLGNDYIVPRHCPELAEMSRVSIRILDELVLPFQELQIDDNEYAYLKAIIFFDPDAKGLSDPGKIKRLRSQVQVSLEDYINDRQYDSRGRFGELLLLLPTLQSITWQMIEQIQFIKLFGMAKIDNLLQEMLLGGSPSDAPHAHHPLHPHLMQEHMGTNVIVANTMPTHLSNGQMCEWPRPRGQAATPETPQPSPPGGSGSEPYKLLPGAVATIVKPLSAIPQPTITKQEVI
TPT1 inhibitor – blocks Candida albicans tRNA 2'-phosphotransferase. recombinant caTPT1, FP RNA substrate dephosphorylation. inhibition, % at 5 µM. 0.81% of 300,000 active. AID 1962;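 active = inhibition above the mean of all tested compounds plus 3 SD, set per screening campaign, cut at about 24% in these data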;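 note: plate controls were DMSO alone for no effect and ferristatin control at 100 nM for full effect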
CSN inh – blocks human CSN-mediated cullin deneddylation | Q92905 | Purified CSN, SCF-Nedd8-OG deneddylation, fluorescence polarization | inhibition, % at 12.5 µM | 0.38% of 360,000 active | AID 651999;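 active = pattern-corrected inhibition above about 35%, with an unprinted fluorescence ratio check between 0.5 and 1.5, limit read from the data, passing the limit was not always enough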;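 note: 0% = enzyme with substrate and 100% = substrate without enzyme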
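Material: human Csn5 produced in HEK293T cells; Input: enzyme 0.24 nM; Reagent: SCFSkp2-Nedd8OG substrate at 10 nM final; Dosing: 12.5 µM compound; Incubation: 90 min reaction at room temperature; Detection: fluorescence polarization of the substrate; Evaluation: % inhibition of substrate cleavage by Csn5; Control set: substrate-only high control, full reaction low control.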
SUMO HTRF inh – SUMOylation inhibition; inhibition, % at 35 µM; HTRF SUMOylation assay, SAE1/SAE2 + UBC9, in vitro; 0.36% of 290,000 active; AID 2006; in the data active = inhibition above about 50%, passing the limit was not always enough; inconclusive = no clear call, values can overlap the other calls
Rpn11 block – blocks the human proteasome subunit Rpn11. human 26S proteasome, Ub4-pepOG fluorescence polarization; 20S core pre-blocked with epoxomicin. O00487. calls only at 20 µM. 0.59% of 360,000 active;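 active = inhibition at 20 µM, scaled to each plate's controls, above about 33%, limit read from the data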
SENP1 inh – blocks the human SENP1 SUMO protease catalytic domain; Q9P0U3; 0.21% of 360,000 active; recombinant SENP1 catalytic domain, CyPet-SUMO1-YPet FRET cleavage; inhibition, % at 10 µM; AID 624204;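 active = inhibition at least 30% at 10 µM, raw YFP signal under a set limit, fluorescence ratio 0.5 to 1.5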;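 note: 0% = enzyme with DMSO and 100% = no enzyme wells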
Target sequence (Q9P0U3 419-644 limits assumed): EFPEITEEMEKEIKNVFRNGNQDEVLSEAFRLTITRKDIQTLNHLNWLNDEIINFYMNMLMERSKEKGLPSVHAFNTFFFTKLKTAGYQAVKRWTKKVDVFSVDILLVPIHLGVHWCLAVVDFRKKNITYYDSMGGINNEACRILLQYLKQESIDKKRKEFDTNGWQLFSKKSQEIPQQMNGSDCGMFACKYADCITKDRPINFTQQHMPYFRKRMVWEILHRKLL
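material = recombinant human SENP1 catalytic domain, His6-tagged | quantity = 20 pM enzyme | reagent = 25 nM SUMO1 FRET substrate | compound dosing = 10 µM single point, 0.5% DMSO | timing = 50 min enzyme reaction, room temperature, light-protected | detection = FRET, CFP and YFP emission | control set = no-enzyme low, enzyme-DMSO high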
Rpn11 confirm – confirmation of human proteasome Rpn11 inhibitors | shares compounds with Rpn11 block | purified human 26S proteasome, Ub4-pepOG fluorescence polarization; proteasome pretreated with epoxomicin | inhibition, % at 20 µM | 29% of 1,900 active | AID 602318
MMP-2 counter – blocks human MMP-2, flagging nonselective RPN11 hits | shares compounds with Rpn11 block | recombinant MMP-2, FRET peptide cleavage fluorescence | inhibition, % at 20 µM | 4% of 1,900 active;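 note: human MMP-2 activated beforehand with APMA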
Thrombin FP – blocks bovine thrombin, flagging nonselective RPN11 hits; shares compounds with Rpn11 block; inhibition, % at 20 µM; AID 602333; bovine thrombin cleavage of Ub4-pepOG, fluorescence polarization; 13% of 1,900 active;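 active = mean inhibition at least 40% at 20 µM, or signal 3 deviations below plate average, so some actives read negative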;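 note: plate controls were thrombin with DMSO for no effect and buffer wells lacking thrombin for full effect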
Starred values were filed as active, the others as inactive; i = inactive; u = inconclusive; x = no result shown; + = active, no number. Cut-off read from the data, not from the text of the source, unless noted: active = inhibition above about 40%; inactive = the rest.

SMILES	HNF4A DNA FP	TPT1 inhibitor	CSN inh	SUMO HTRF inh	Rpn11 block	SENP1 inh	Rpn11 confirm	MMP-2 counter	Thrombin FP
OCC1(Cc2ccccc2)CCCN(Cc2cnn(-c3ccccc3)c2)C1 (stereo not given)	3.3	2.3	-0.7	4.8	i	1.6	x	x	x
CCOC(=O)c1sc(Nc2ccc(C)cc2C)nc1C	-0.6	2.1	1.0	4.9	+	-1.8	-8.0	16.8	-22.4
COc1nc(-c2ccccc2)ccc1-c1noc(-c2cccnc2)n1	9.4	4.3	1.4	12.9	+	-4.0	-6.0	-23.8	-7.3
COc1cc(/C=C(\CCC(=O)O)c2nc3ccccc3s2)ccc1OCC(=O)Nc1c(Cl)cccc1Cl	-26.8	x	7.0	x	+	-8.3	27.4	-1.0	0.6
COC(=O)c1c(-c2ccc(OC)c(OC)c2)csc1N	0.5	2.2	2.0	-11.5	i	-0.3	x	x	x
CCOc1ccc(C(=O)NCC(=O)NNC(=O)CN(C)S(=O)(=O)c2ccc(Cl)cc2)cc1	0.8	0.0	-1.7	x	i	2.2	x	x	x
CCn1c(CNC(=O)c2ccc(Cl)cc2)nnc1SCC(=O)N1CCOCC1	4.9	0.8	0.0	15.8	i	1.0	x	x	x
CCC(=O)NC(c1cccs1)c1cc([N+](=O)[O-])c2cccnc2c1O (stereo not given)	-1.7	0.5	-6.8	-9.2	+	-0.4	48.0*	27.4	-20.1
CCCn1c(=N)n(CC(=O)c2ccc([N+](=O)[O-])cc2)c2ccccc21	-2.2	4.5	-1.8	8.9	i	-8.7	x	x	x
COc1cccc(NC(=O)CCC(=O)Nc2cccc(OC)c2)c1	4.8	-4.2	-0.4	-17.0	i	2.2	x	x	x
O=C(NCc1ccccn1)C(=O)Nc1nc(C23CC4CC(CC(C4)C2)C3)cs1	-1.1	-1.8	1.2	-10.1	i	-0.3	x	x	x
Cc1ccc(-c2nc3ncccn3c2Nc2ccc3c(c2)OCCO3)cc1	1.2	-3.5	5.4	1.3	i	17.7	x	x	x
O=C(/C=C/Nc1ccc(S(=O)(=O)Nc2ncccn2)cc1)c1cccs1	2.4	-1.4	1.7	9.0	i	-34.1	x	x	x
C=CCNC(=O)c1ccc(CNS(=O)(=O)c2ccc(NC(C)=O)cc2)cc1	-3.8	0.7	-0.9	15.7	i	2.0	x	x	x
CN1CCC[C@H]1CCNc1ccc2c(=O)c3ccccc3n(C)c2c1	6.2	x	5.3	x	+	-23.3	-8.8	5.5	-25.0
Cn1c(SCC(=O)NCc2ccccc2)ncc(C(=O)Nc2ccccc2)c1=O	2.5	1.8	2.3	x	i	0.5	x	x	x
C=CCn1sc(=N)c(C#N)c1N	20.0	-2.6	12.1	2.7	+	-16.4	2.5	15.7	-1.6
COc1cc(-c2nc3cc(C)ccn3c2NC2CCCCC2)ccc1-c1ccc(C(C)=O)cc1	14.3	6.0	9.9	x	+	25.2	12.6	4.3	-11.2
Cc1cc(NC(=O)c2cccc(S(=O)(=O)N3CCCCCC3)c2)n(-c2ccccn2)n1	-0.1	0.5	-0.9	-0.7	i	3.7	x	x	x
CCOc1ccccc1N(CC(=O)NCCc1ccc(OC)c(OC)c1)S(=O)(=O)c1ccccc1	1.4	-1.2	0.6	-3.1	i	-1.8	x	x	x
Cc1noc(C)c1CSCC(=O)Nc1nnc(CC(C)C)s1	4.0	3.0	-0.4	2.4	i	-2.0	x	x	x
CO/N=C(/C(=O)N[C@@H]1C(=O)N2C(C(=O)O)=CCS[C@H]12)c1cnc(N)s1	-77.8	-1.4	20.6	11.2	+	0.7	84.7*	37.5	14.7
O=C1S/C(=C/c2ccccc2)C(=O)N1CC(O)Cn1c2ccccc2c2ccccc21 (stereo not given)	-1.3	2.8	3.0	5.8	i	1.7	x	x	x
CCc1ccc(-n2cccc2/C=C2/C(=N)N3C(=NC2=O)SN=C3S(C)(=O)=O)cc1	11.0	13.7	23.0	49.5	+	-28.2	64.4*	-0.3	45.0*
CC(C)Cc1nnc(NC(=O)Cc2cccs2)s1	23.1	18.0	25.6	12.0	+	-87.5	81.4*	30.8	39.4
SMILES	HNF4A DNA FP	TPT1 inhibitor	CSN inh	SUMO HTRF inh	Rpn11 block	SENP1 inh	Rpn11 confirm	MMP-2 counter	Thrombin FP
CCS(=O)(=O)c1ccc(C(=O)NC2CC2)c(Cl)c1Cl	-2.6	1.1	-2.2	-17.2	i	0.9	x	x	x
N#CC1=C(N)Oc2cc(N)ccc2C1c1cc(Br)cs1 (stereo not given)	17.1	x	19.8	9.4	+	-27.9	1.2	17.8	27.2
CC(=O)Nc1ccc(-c2ccnc3c2CC(C(=O)Nc2ccccc2)O3)cc1 (stereo not given)	-3.9	x	0.9	x	i	2.0	x	x	x
O=C(Nc1ccccc1)Nc1ccc(F)cc1F	-2.7	0.9	1.4	6.6	i	1.0	x	x	x
COc1ccc2[nH]c(=O)c(CN(CC3CCCO3)C(=S)Nc3ccc(C)cc3)cc2c1 (stereo not given)	-4.0	-2.6	-6.6	-5.4	i	-0.7	x	x	x
CC1(C)NC(=O)N(CC(O)COc2cc3ccccc3cc2C(=O)N2CCCCC2)C1=O (stereo not given)	-0.1	-2.0	1.4	20.4	+	1.7	-28.9	-17.6	-12.6
COc1cc(/C=C/C(=O)OCC(=O)Nc2cc(C)c(C)cc2[N+](=O)[O-])ccc1O	3.7	-0.1	-2.5	13.2	i	3.5	x	x	x
O=C(COc1ncnc2c1cnn2-c1ccccc1)Nc1ccc(S(=O)(=O)N2CCCCC2)cc1	3.4	-0.1	1.0	-16.3	i	-0.2	x	x	x
Cc1cc(C)n2nc(Sc3ncccc3[N+](=O)[O-])nc2n1	0.8	-3.3	-0.9	-6.9	+	1.3	-10.4	-37.7	-9.9
O=C(CCNS(=O)(=O)c1cccs1)NCc1cccs1	-1.9	-0.6	-5.7	16.8	+	-0.5	0.8	-7.7	-4.8
CCCCNC(=O)COC(=O)c1c2c(nc3ccccc13)CCC2	-10.6	-0.1	4.8	14.8	i	2.3	x	x	x
O=C(Cn1nnc(-c2ccc(Cl)cc2)n1)N1CCN(C(=O)c2ccco2)CC1	-2.5	x	-6.0	x	i	1.5	x	x	x
O=C(COc1ccc(/C=N/NC(=O)c2cc3ccccc3o2)cc1Br)Nc1ccccc1	22.7	-1.4	124.7*	44.6	+	-1.9	40.7*	-104.6	-14.9
